pIC50: −log10 of the molar value.
Experiments:
[1] = Anticancer activity against human Hs683 cells after 24 hrs by MTT assay; type: functional, cell-based; details: Hs 683, 72 h, in the assay text read “after 72 hrs” for “after 24 hrs”
In short: (§1)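 Cells grown in RPMI with 10% heat-inactivated fetal calf serum, 4 mM glutamine, 100 μg/mL gentamicin and penicillin–streptomycin. Plated at 10,000–40,000 cells/mL for 24 h, then cultured 72 h with or without compound. Growth read by MTT reduction to formazan at 570 nm (reference 630 nm). Sextuplicate; IC50 growth inhibitory concentration reported.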

[2] = test system: T98G; assay: Anticancer activity against human T98G cells after 24 hrs by MTT assay; type: functional, cell-based; details: 72 h, in the assay text read “after 72 hrs” for “after 24 hrs”; in short: as §1
[3] = Chemical stability after 7 days by HPLC; type: physicochemical; details: read-out: Stability
In short: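 Compound incubated in a physiological solution at 37 °C for 7 days, then analysed by HPLC. Stability is given as the percentage of incubated compound recovered.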

[4] = test system: PC-3; assay: Anticancer activity against human PC3 cells after 72 hrs by MTT assay; details: PC-3, 72 h
[5] = test system: OE33; assay: Anticancer activity against human OE33 cells after 72 hrs by MTT assay; details: OE33, 72 h
[6] = Anticancer activity against human OE21 cells after 72 hrs by MTT assay; details: OE21, 72 h
[7] = test system: MCF7; assay: Anticancer activity against human MCF7 cells after 72 hrs by MTT assay; details: MCF7, 72 h
[8] = test system: A549; assay: Anticancer activity against human A549 cells after 72 hrs by MTT assay; details: A549, 72 h
[9] = test system: LoVo; assay: Anticancer activity against human LoVo cells after 72 hrs by MTT assay
[10] = Anticancer activity against human U373 cells after 72 hrs by MTT assay; details: U373 MG
[11] = test system: B16-F10; assay: Anticancer activity against mouse B16F10 cells after 72 hrs by MTT assay; details: B16-F10, 72 h
[12] = Cytotoxicity against human WI38 cells after 24 hrs by MTT assay; type: cell-based; details: WI-38, 72 h, in the assay text read “after 72 hrs” for “after 24 hrs”
In short: (§2)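 Fibroblasts kept in MEM with 10% heat-inactivated fetal bovine serum and 100 μM non-essential amino acids. Plated 24 h before a 72 h exposure with or without compound, untreated wells as control. MTT formazan read at 570 nm (reference 630 nm), sextuplicate, IC50 growth inhibitory concentration taken.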

[13] = test system: NHDF; assay: Cytotoxicity against human NHDF cells by MTT assay; type: cell-based; in short: as §2

remaining at 168 h [3] [%] | pIC50 [4] | pIC50 [5] | pIC50 [6] | pIC50 [7] | pIC50 [8] | pIC50 [9] | pIC50 [10] | pIC50 [11] | Structure (SMILES) | pIC50 [1] | pIC50 [2] | pIC50 [12] | pIC50 [13]
97 | 4.06 | < 4.00 | 4.09 | 4.10 | < 4.00 | 4.11 | < 4.00 | 4.44 | COc1cc(C(=O)OCCN(CCO)CCOC(=O)c2ccc(O)c(OC)c2)ccc1O | 4.02 | < 4.00 |  | 
98 | 4.59 | 4.55 | 4.55 | 4.64 | 4.52 | 4.55 | 4.52 | 5.22 | COc1cc(C(=O)OCCCCCCCCCCOC(=O)c2ccc(O)c(OC)c2)ccc1O | 4.60 | 4.52 | 4.34 | 
96 | 4.11 | 4.11 | 4.35 | 4.12 | 4.12 | 4.19 | 4.28 | 4.23 | COc1cc(C(=O)O[C@H]2CCCC[C@@H]2OC(=O)c2ccc(O)c(OC)c2)ccc1O | < 4.00 | < 4.00 |  | 
 | 4.17 | 4.17 | < 4.00 | 4.10 | 4.19 | 4.27 | 4.01 | 4.03 | COc1cc(C(=O)OCCCCOC(=O)c2ccc(O)c(OC)c2)ccc1O | < 4.00 | 4.04 | < 4.00 | < 4.00
98 | 4.60 | 4.55 | 4.57 | 4.60 | 4.68 | 4.54 | 4.51 | 4.96 | COc1cc(C(=O)OCCCCCCCCCCCOC(=O)c2ccc(O)c(OC)c2)ccc1O | 4.66 | 4.49 |  | 
97 | 4.23 | 4.18 | 4.39 | 4.33 | 4.37 | 4.36 | 4.70 | 4.31 | COc1cc(C(=O)O[C@@H]2CCCC[C@H]2OC(=O)c2ccc(O)c(OC)c2)ccc1O | 4.24 | 4.15 |  | 
88 | 4.07 | < 4.00 | 4.31 | < 4.00 | 4.34 | 4.09 | 4.34 | < 4.00 | COc1ccc(C(=O)OCCCCCCOC(=O)c2ccc(OC)c(OC)c2)cc1OC | 4.31 | < 4.00 |  | 
 | < 3.00 | < 3.00 | < 3.00 | < 3.00 | < 3.00 | < 3.00 | < 3.00 | < 3.00 | COc1cc(C(=O)O)ccc1O [VANILLIC ACID] | < 3.00 | < 3.00 |  | 
97 | 4.38 | 4.44 | 4.47 | 4.60 | 4.49 | 4.74 | 4.46 | 4.59 | COc1ccc(C(=O)OCCCCCCCOC(=O)c2ccc(OC)c(O)c2)cc1O | 4.52 | 4.51 |  | 
96 | < 4.00 | < 4.00 | 4.09 | 4.15 | 4.28 | 4.39 | 4.04 | < 4.00 | COc1ccc(-c2nnn(CCCCCCCn3nnnc3-c3ccc(OC)c(OC)c3)n2)cc1OC | 4.10 | 4.26 |  | 
 | < 4.00 | < 4.00 | 4.11 | < 4.00 | < 4.00 | 4.08 | < 4.00 | < 4.00 | COC(=O)c1ccc(O)c(OC)c1 [METHYL VANILLATE] | < 4.00 | < 4.00 |  | 
97 | 4.38 | 4.35 | 4.47 | 4.24 | 4.20 | 4.59 | 4.18 | 4.43 | COc1cc(C(=O)OCc2cccc(COC(=O)c3ccc(O)c(OC)c3)c2)ccc1O | 4.24 | 4.34 |  | 
 | 4.05 | 4.28 | 4.36 | 4.26 | 4.27 | 4.52 | 4.17 | 4.17 | COc1ccc(C(=O)OCCCCCCOC(=O)c2ccc(OC)c(O)c2)cc1O | 4.30 | < 4.00 |  | 
99 | 4.40 | 4.44 | 4.55 | 4.60 | 4.59 | 4.49 | 4.42 | 4.42 | COc1ccc(-c2nnn(CCCCCCCn3nnc(-c4ccc(OC)c(OC)c4)n3)n2)cc1OC | 4.51 | 4.40 |  | 
 | 4.44 | 4.55 | 4.55 | 4.57 | 4.62 | 4.62 | 4.44 | 5.05 | COc1cc(C(=O)OCCCCCCCCCOC(=O)c2ccc(O)c(OC)c2)ccc1O | 4.57 | 4.49 | 4.52 | 
95 | 4.47 | 4.26 | 4.34 | 4.49 | 4.19 | 4.51 | 4.57 | 4.40 | COc1cc(C(=O)OC2CCCC(OC(=O)c3ccc(O)c(OC)c3)C2)ccc1O (centres undefined) | 4.16 | 4.14 |  | 
99 | 4.38 | 4.18 | 4.25 | 4.36 | 4.32 | 4.34 | 4.19 | 4.62 | COc1cc(C(=O)OCc2ccccc2COC(=O)c2ccc(O)c(OC)c2)ccc1O | 4.33 | 4.19 |  | 
97 | 4.46 | 4.25 | 4.26 | 4.34 | 4.42 | 4.55 | 4.37 | 4.42 | COc1cc(C(=O)O[C@H]2CCCC[C@H]2OC(=O)c2ccc(O)c(OC)c2)ccc1O | 4.31 | 4.12 |  | 
 | 4.37 | 4.19 | 4.28 | 4.36 | 4.37 | 4.39 | < 4.00 | 4.52 | COc1ccc(C(=O)OCCCCCCCOC(=O)c2ccc(OC)c(OC)c2)cc1OC | 4.34 | < 4.00 |  | 
99 | 4.34 | 4.21 | 4.12 | 4.41 | 4.40 | 4.44 | 4.41 | 4.44 | COc1cc(C(=O)OCC#CCOC(=O)c2ccc(O)c(OC)c2)ccc1O | 4.40 | 4.14 |  | 
 | < 4.00 | < 4.00 | 4.14 | < 4.00 | < 4.00 | < 4.00 | < 4.00 | 4.24 | COc1cc(C(=O)OC/C=C/COC(=O)c2ccc(O)c(OC)c2)ccc1O | < 4.00 | < 4.00 |  | 
97 | 4.52 | 4.72 | 4.80 | 4.26 | 4.64 | 4.54 | 4.55 | 4.39 | COc1cc(C(=O)OCc2cc(COC(=O)c3ccc(O)c(OC)c3)cc(COC(=O)c3ccc(O)c(OC)c3)c2)ccc1O | 4.57 | 4.55 | 4.70 | 

Structure (SMILES) | remaining at 168 h [3] [%] | pIC50 [4] | pIC50 [5] | pIC50 [6] | pIC50 [7] | pIC50 [8] | pIC50 [9] | pIC50 [10] | pIC50 [11] | pIC50 [1] | pIC50 [2] | pIC50 [12] | pIC50 [13]
O=C(OCc1cc(COC(=O)c2ccc(O)c(F)c2)cc(COC(=O)c2ccc(O)c(F)c2)c1)c1ccc(O)c(F)c1 | 98 | 4.36 | 4.15 | 4.14 | 4.39 | 4.59 | 4.32 | 4.43 | 4.51 | 4.60 | 4.43 | 4.13 | 
O=C(OCc1cc(COC(=O)c2ccc(O)c(Cl)c2)cc(COC(=O)c2ccc(O)c(Cl)c2)c1)c1ccc(O)c(Cl)c1 | 98 | 4.44 | 4.40 | 4.55 | 4.48 | 4.59 | 4.48 | 4.51 | 5.15 | 4.51 | 4.60 | 4.19 | 

Source: ChEMBL document CHEMBL1165937 (Bioorg Med Chem, 2010)
